Data from ChEMBL document CHEMBL1155544, “Syntheses and structure-activity relationship (SAR) studies of 2,5-diazabicyclo[2.2.1]heptanes as novel alpha7 neuronal nicotinic receptor (NNR) ligands” (Bioorg Med Chem Lett, 2010).

Assay: Metabolic stability in human liver microsome assessed as compound remaining after 30 mins
Format: ADME
Details: liver microsomes, read-out: Stability
Summary of the method: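 Human liver microsomes, 30 min incubation; read-out is percent of parent compound remaining.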

Compound CN1C[C@@H]2C[C@H]1CN2c1ccc(-c2ccc3[nH]ccc3c2)nn1 has a remaining at 0.5 h of 97%.
